ChEMBL document CHEMBL4308847, “Discovery, Structure-Activity Relationship, and Biological Characterization of a Novel Series of 6-((1 H-Pyrazolo[4,3- b]pyridin-3-yl)amino)-benzo[ d]isothiazole-3-carboxamides as Positive Allosteric Modulators of the Metabotropic Glutamate Receptor 4 (mGlu4)” (J Med Chem, 2018)
Calls of active or inactive are those of the source. No cut-off for these calls is given here.

Assays:
[1] = Intrinsic clearance in human liver microsomes at 1 uM preincubated for 5 mins followed by NADPH addition measured up to 45 mins by LC-MS/MS analysis; type: ADME, Microsome; conditions: read-out: CLH
Procedure, shortened: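 Intrinsic and predicted hepatic clearance derived from liver microsome incubations.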

[2] = target: Metabotropic glutamate receptor 3 (Rattus norvegicus) (UniProt P31422); assay: Allosteric modulation of rat mGlu3 receptor expressed in HEK cells co-expressing GIRK1/2 assessed as change in glutamate-induced thallium flux preincubated for 2.5 mins followed by glutamate addition by FluoZin-2-AM dye based fluorescence assay; type: cell-based
Chain of Metabotropic glutamate receptor 3 (Rattus norvegicus) (P31422 23-879 limits assumed): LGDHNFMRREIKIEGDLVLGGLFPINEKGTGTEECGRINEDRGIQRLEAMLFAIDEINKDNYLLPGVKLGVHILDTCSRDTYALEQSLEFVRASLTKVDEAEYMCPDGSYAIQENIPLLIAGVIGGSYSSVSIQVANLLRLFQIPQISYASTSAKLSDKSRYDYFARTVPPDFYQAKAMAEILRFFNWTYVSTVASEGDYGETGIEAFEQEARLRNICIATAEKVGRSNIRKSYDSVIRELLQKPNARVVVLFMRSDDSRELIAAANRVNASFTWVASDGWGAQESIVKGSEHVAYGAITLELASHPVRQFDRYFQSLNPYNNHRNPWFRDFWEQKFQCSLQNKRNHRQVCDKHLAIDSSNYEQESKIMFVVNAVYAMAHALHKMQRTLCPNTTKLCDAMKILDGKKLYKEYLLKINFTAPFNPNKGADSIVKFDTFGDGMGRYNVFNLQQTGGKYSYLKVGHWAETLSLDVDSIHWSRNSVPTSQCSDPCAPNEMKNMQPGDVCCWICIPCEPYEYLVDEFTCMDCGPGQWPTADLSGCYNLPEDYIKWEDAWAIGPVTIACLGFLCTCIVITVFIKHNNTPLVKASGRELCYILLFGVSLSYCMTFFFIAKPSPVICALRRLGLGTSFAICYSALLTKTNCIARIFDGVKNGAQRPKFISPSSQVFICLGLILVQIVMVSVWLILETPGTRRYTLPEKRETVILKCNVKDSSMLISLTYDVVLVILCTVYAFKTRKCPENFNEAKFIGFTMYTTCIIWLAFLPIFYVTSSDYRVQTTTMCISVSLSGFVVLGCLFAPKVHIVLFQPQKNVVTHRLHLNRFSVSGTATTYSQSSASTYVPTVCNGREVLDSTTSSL
Procedure, shortened: (§1)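 HEK cells expressing GIRK1/2 plus rat mGlu2, mGlu3, mGlu7 or mGlu8, plated at 15,000 cells/well. Thallium flux was read with a double addition: 10 μM compound, then 2.5 min later a full agonist concentration-response. The agonist was glutamate, or L-AP4 for mGlu7. A left shift of more than 2-fold counted as potentiation. A right shift of more than 2-fold, or a ≥75% drop in maximum response, counted as antagonism.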

[3] = system: P-gp; assay: Permeability from apical to basolateral side in MDCK cells harboring P-gp; type: ADME, cell-based, Canis lupus familiaris; conditions: dog, MDCK-MDR1; read-out: permeability
[4] = target: Metabotropic glutamate receptor 5 (Rattus norvegicus) (UniProt P31424); assay: Allosteric modulation of rat mGlu5 receptor assessed as change in glutamate-induced calcium mobilization at 10 uM preincubated for 2.5 mins followed by glutamate addition by Fluo-4-AM dye based fluorescence assay; type: functional
Procedure, shortened: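 Human mGlu1 and rat mGlu5 tested by calcium mobilization with a double addition. 10 μM compound was added, then 2.5 min later a full glutamate concentration range. A left shift of more than 2-fold was scored as potentiation. A right shift of more than 2-fold, or a depression of the maximum response by at least 75%, was scored as antagonism.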

[5] = target: Metabotropic glutamate receptor 8 (Rattus norvegicus) (UniProt P70579); assay: Allosteric modulation of rat mGlu8 receptor expressed in HEK cells co-expressing GIRK1/2 assessed as change in glutamate-induced thallium flux preincubated for 2.5 mins followed by glutamate addition by FluoZin-2-AM dye based fluorescence assay; type: cell-based; procedure, shortened: as §1
Chain of Metabotropic glutamate receptor 8 (Rattus norvegicus) (P70579 whole entry): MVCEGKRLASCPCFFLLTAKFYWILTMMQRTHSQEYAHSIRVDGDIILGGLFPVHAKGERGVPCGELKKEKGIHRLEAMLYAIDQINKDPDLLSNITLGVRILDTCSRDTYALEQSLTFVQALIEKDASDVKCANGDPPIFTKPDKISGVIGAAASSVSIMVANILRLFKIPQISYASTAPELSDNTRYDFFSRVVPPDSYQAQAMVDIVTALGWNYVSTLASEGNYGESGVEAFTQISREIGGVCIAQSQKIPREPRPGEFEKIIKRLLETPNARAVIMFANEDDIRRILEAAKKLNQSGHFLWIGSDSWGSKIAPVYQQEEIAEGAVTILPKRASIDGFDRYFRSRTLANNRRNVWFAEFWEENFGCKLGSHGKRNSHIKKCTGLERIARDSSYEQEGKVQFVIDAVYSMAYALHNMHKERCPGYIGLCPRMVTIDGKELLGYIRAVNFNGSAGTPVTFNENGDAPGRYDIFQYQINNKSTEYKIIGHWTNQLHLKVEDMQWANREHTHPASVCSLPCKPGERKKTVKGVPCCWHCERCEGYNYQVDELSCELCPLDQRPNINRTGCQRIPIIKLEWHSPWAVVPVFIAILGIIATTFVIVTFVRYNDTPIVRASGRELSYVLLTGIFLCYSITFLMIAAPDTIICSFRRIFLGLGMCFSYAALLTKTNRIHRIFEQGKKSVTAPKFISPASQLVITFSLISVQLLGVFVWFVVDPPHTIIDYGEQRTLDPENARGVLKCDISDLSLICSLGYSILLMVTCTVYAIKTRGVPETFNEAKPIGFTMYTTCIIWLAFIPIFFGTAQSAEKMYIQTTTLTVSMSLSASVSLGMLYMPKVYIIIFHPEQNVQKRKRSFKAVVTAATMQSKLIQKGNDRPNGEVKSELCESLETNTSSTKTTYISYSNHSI

[6] = target: Metabotropic glutamate receptor 2 (Rattus norvegicus) (UniProt P31421); assay: Allosteric modulation of rat mGlu2 receptor expressed in HEK cells co-expressing GIRK1/2 assessed as change in glutamate-induced thallium flux preincubated for 2.5 mins followed by glutamate addition by FluoZin-2-AM dye based fluorescence assay; type: cell-based; procedure, shortened: as §1
Chain of Metabotropic glutamate receptor 2 (Rattus norvegicus) (P31421 19-872 limits assumed): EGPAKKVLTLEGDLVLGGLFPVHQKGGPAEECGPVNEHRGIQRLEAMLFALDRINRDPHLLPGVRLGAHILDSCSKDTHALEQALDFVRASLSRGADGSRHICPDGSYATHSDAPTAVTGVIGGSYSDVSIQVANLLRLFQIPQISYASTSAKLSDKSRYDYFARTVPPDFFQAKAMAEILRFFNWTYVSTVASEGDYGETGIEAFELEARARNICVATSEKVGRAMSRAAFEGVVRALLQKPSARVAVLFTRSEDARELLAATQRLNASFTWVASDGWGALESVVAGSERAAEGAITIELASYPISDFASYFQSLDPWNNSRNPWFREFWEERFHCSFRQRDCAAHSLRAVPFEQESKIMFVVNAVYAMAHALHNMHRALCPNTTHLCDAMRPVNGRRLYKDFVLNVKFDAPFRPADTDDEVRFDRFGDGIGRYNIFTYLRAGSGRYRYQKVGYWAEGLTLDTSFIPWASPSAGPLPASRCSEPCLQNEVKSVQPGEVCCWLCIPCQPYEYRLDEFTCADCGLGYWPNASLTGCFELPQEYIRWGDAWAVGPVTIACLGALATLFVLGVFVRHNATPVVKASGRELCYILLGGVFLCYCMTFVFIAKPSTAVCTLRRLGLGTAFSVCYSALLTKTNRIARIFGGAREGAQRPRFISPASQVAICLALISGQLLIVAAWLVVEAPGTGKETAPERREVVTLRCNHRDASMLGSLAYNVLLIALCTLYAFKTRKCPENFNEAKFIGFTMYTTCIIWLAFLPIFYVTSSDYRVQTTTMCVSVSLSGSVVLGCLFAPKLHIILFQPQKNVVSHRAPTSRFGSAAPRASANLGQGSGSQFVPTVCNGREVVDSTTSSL

[7] = Fraction unbound in rat plasma after 4 hrs by equilibrium dialysis method; type: ADME, cell-free
[8] = system: Rattus norvegicus; assay: Reversal of haloperidol-induced catalepsy in Sprague-Dawley rat assessed as decrease in latency to remove forepaws from bar at 10 mg/kg, po administered 30 mins prior to test; type: functional, organism-based
Procedure, shortened: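 Male Sprague-Dawley rats were randomized and given haloperidol 0.75 mg/kg i.p., then 60 min in home cage. Vehicle or compound (10 mg/kg) was given orally 30 min before catalepsy testing, N = 11–12 rats/group. Data analyzed by one-way ANOVA with Dunnett's test versus vehicle + haloperidol.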

[9] = Fraction unbound in human plasma after 4 hrs by equilibrium dialysis method; type: ADME, cell-free
[10] = target: T1, Adenosine receptor A3 (Homo sapiens) (UniProt P0DMS8); assay: Displacement of [125I]AB-MECA from recombinant human A3 receptor at 10 uM after 120 mins by scintillation counting method relative to control
T1 sequence (whole entry): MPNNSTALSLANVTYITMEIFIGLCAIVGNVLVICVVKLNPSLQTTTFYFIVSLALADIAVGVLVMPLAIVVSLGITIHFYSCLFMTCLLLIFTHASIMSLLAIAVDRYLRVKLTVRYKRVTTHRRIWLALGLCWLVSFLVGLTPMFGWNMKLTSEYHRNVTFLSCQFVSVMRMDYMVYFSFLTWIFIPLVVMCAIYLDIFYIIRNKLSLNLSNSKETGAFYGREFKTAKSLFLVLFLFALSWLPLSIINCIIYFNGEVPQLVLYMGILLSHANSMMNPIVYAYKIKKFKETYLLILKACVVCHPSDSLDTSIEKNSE

[11] = Drug uptake in brain of Sprague-Dawley rat model of haloperidol-induced catalepsy at 10 mg/kg, po; type: ADME, organism-based; conditions: in vivo, read-out: Drug uptake
Procedure, shortened: (§2)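 Male Sprague-Dawley rats given haloperidol 0.75 mg/kg i.p., then returned to cages for 60 min. Compound 10 mg/kg was dosed orally 30 min before catalepsy testing. Plasma, brain and CSF were then assayed, and free levels reported.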

[12] = Drug uptake in cerebrospinal fluid of Sprague-Dawley rat model of haloperidol-induced catalepsy at 10 mg/kg, po; type: ADME, organism-based; conditions: in vivo, read-out: Drug uptake; procedure, shortened: as §2
[13] = target: Cytochrome P450 2C9 (Homo sapiens, UniProt P11712); assay: Inhibition of CYP2C9 in human liver microsomes using diclofenac as substrate preincubated for 15 mins followed by substrate addition and measured after 8 mins by LC-MS/MS analysis; type: ADME
Chain of Cytochrome P450 2C9 (P11712 whole entry): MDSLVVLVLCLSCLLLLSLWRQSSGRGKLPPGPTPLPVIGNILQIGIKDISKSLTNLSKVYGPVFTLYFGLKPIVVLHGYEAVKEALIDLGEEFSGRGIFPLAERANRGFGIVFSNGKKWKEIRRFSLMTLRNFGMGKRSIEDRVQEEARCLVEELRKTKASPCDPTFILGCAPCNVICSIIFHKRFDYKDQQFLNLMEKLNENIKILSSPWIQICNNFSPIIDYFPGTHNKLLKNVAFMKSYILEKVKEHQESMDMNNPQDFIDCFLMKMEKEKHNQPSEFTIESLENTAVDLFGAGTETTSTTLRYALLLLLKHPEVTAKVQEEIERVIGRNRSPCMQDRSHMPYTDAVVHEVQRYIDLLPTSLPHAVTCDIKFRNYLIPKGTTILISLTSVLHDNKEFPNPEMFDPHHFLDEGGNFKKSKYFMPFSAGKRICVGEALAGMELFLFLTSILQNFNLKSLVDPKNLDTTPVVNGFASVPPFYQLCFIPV

[14] = system: P-gp; assay: Permeability from basolateral to apical side in MDCK cells harboring P-gp; type: ADME, cell-based, Canis lupus familiaris; conditions: dog, MDCK-MDR1; read-out: permeability
[15] = target: Metabotropic glutamate receptor 7 (Rattus norvegicus) (UniProt P35400); assay: Allosteric modulation of rat mGlu7 receptor expressed in HEK cells co-expressing GIRK1/2 assessed as change in glutamate-induced thallium flux preincubated for 2.5 mins followed by glutamate addition by FluoZin-2-AM dye based fluorescence assay; type: cell-based
Chain of Metabotropic glutamate receptor 7 (Rattus norvegicus) (P35400 whole entry): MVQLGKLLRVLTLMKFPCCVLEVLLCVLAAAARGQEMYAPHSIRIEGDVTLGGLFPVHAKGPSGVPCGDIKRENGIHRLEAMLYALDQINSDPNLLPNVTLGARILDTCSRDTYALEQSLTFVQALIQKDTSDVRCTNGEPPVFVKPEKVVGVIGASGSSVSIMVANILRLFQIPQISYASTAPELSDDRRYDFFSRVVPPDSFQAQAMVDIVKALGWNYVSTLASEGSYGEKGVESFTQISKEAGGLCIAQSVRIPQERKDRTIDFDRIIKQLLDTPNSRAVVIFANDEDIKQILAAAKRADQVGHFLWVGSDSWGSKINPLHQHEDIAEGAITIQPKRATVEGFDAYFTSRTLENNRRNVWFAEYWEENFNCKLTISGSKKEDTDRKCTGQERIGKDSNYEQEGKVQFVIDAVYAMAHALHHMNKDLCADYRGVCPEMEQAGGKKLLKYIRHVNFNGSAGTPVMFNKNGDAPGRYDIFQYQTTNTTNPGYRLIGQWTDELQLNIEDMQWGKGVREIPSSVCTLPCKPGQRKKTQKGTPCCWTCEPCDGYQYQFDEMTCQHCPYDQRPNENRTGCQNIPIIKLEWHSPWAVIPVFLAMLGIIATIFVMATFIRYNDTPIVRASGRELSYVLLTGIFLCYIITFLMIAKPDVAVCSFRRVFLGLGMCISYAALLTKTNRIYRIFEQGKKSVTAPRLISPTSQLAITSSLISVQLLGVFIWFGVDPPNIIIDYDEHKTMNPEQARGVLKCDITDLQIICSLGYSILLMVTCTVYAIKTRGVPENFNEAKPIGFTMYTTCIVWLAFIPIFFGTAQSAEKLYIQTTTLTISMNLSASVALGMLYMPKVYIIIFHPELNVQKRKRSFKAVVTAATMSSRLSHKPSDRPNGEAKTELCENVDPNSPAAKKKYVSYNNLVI

[16] = target: Metabotropic glutamate receptor 4 (Rattus norvegicus) (UniProt P31423); assay: Positive allosteric modulation of rat mGlu4 receptor expressed in HEK cells co-expressing GIRK1/2 assessed as increase in glutamate-induced thallium flux preincubated for 140 secs followed by glutamate addition and measured after 2.5 mins by FluoZin-2-AM dye based fluorescence assay relative to control; type: cell-based
Chain of Metabotropic glutamate receptor 4 (Rattus norvegicus) (P31423 whole entry): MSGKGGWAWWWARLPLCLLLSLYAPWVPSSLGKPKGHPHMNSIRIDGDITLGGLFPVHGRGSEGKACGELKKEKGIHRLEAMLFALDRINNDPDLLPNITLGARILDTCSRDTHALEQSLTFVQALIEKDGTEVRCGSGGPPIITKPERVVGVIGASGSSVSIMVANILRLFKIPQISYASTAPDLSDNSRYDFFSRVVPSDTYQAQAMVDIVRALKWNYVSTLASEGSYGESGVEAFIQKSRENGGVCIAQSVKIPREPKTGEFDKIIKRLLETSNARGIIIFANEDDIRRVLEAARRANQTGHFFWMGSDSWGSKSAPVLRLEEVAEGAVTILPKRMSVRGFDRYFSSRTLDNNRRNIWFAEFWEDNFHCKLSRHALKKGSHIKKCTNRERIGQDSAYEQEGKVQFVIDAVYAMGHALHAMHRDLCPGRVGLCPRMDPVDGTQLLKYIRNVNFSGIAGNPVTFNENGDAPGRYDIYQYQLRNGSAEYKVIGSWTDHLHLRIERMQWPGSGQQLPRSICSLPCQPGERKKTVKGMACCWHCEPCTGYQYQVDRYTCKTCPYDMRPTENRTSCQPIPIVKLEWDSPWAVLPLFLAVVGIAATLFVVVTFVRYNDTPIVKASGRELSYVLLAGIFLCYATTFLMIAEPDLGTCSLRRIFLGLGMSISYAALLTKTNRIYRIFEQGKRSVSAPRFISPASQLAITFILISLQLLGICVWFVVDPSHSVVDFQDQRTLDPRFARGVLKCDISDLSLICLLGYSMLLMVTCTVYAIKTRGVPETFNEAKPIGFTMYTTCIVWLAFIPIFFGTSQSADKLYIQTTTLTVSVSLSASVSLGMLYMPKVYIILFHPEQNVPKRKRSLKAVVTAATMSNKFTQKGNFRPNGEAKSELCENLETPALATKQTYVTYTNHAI
Procedure, shortened: (§3)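 HEK cells co-expressing rat mGlu4 and GIRK1/2 were loaded for 1 h at room temperature with FluoZin-2 AM (330 nM final) in HBSS/20 mM HEPES pH 7.4. Compound was incubated 140 s, then thallium buffer with or without agonist was added. Reading continued for 2.5 min at room temperature. Potency was fitted by four-parameter logistic.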

[17] = Drug uptake in rat brain administered as iv cassette dose; type: ADME, organism-based; conditions: in vivo
Procedure, shortened: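 Cassette dosing in male Sprague-Dawley rats (~300 g, n = 1 per experiment), with carotid artery and jugular vein catheters. Animals acclimated about one week with food and water ad libitum. Plasma (ng/mL) and brain (ng/g) levels were measured and Kp calculated.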

[18] = target: Metabotropic glutamate receptor 4 (Rattus norvegicus, UniProt P31423); assay: Positive allosteric modulation of rat mGlu4 receptor expressed in HEK cells co-expressing GIRK1/2 assessed as increase in glutamate-induced thallium flux preincubated for 140 secs followed by glutamate addition and measured after 2.5 mins by FluoZin-2-AM dye based fluorescence assay; type: cell-based; procedure, shortened: as §3
Chain of Metabotropic glutamate receptor 4 (P31423 whole entry): as above

[19] = Volume of distribution at steady state in rat administered as iv cassette dose; type: ADME, organism-based; conditions: in vivo, read-out: Vdss
Procedure, shortened: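 IV cassette in male Sprague-Dawley rats (~300 g, n = 1 per experiment), cannulated in carotid artery and jugular vein and acclimated about one week. Plasma clearance, Vss, t1/2 and MRT were derived.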

Which CLint scaled at 1 µM [1] does the source give for `O=C(NC1CC(F)(F)C1)c1nsc2cc(Nc3n[nH]c4cccnc34)ccc12` here?
Its CLint scaled at 1 µM is 1.14 L/h/kg.

And the Activity [2]?
Its Activity is “inactive”.

What about the Papp A→B [3] of the same compound?
Its Papp A→B is 29 nm/s.

What about the Activity [4] of the same compound?
The Activity was “inactive”.

What about the Activity [5] of the same compound?
The Activity was “inactive”.

And the Activity [6]?
Its Activity is “inactive”.

What about the fraction unbound at 4 h [7] of the same compound?
Its fraction unbound at 4 h is 0.005.

What about the Activity [8] of the same compound?
The Activity was “Active”.

What about the fraction unbound at 4 h [9] of the same compound?
Its fraction unbound at 4 h is 0.024.

What about the inhibition [10] of the same compound?
The inhibition was 76%.

What about the concentration [11] of the same compound?
Its concentration is 0.252 µM.

What about the concentration [12] of the same compound?
The concentration was 0.046 µM.

And the IC50 [13]?
Its IC50 is greater than 30 µM.

And the Papp B→A [14]?
Its Papp B→A is 54 nm/s.

And the Activity [15]?
Its Activity is “inactive”.

And the %max [16]?
The %max was 76.8%.

What about the Drug uptake [17] of the same compound?
Its Drug uptake is 107 ng/g.

And the EC50 [18]?
Its EC50 is 0.0827 µM.

What about the Vd [19] of the same compound?
The Vd was 1.6 L/kg.
